Laboratory results: ChEMBL document CHEMBL1687936, “Radiosynthesis and biological evaluation of L- and D-S-(3-[18F]fluoropropyl)homocysteine for tumor imaging using positron emission tomography” (J Med Chem, 2011)

What was measured:
HT-29 = assay: Drug uptake in human HT-29 cells in presence of amino acid transport system A inhibitor MeAIB; assay type: ADME, cell-based
Outline: (§1)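 Cells were prepared as for the uptake assay and preincubated at 37 °C with inhibitor at 12.5 mmol/L in PBS; controls received PBS. 0.37 MBq [18F]tracer was added and incubated 30 min at 37 °C. Cells were washed cold, lysed and γ-counted. Uptake is given as % of the control group, n = 3.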

A-375 [1] = assay: Drug uptake in human A375 cells in presence of amino acid transport system A inhibitor MeAIB; assay type: ADME, cell-based; outline: as §1
A-375 [2] = assay: Cellular uptake in human A375 cells assessed as accumulation per 10^5 cells after 60 mins by gamma-counter; assay type: ADME, cell-based; settings: a-375, 1 h
Outline: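 Cells seeded at 2.5 × 10^5 per well in RPMI-1640 with 10% FBS and 2 mM L-glutamine, attached overnight, then washed with warm PBS. Incubated at 37 °C with 0.37 MBq [18F]tracer in PBS for 2–240 min. Cells washed with ice-cold PBS, lysed in 0.2 N NaOH and counted by γ-counter. Read as % applied dose per 10^5 cells, decay-corrected, n = 3.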

A-375 [3] = assay: Cellular uptake in human A375 cells after 2 mins by gamma-counter; assay type: ADME, cell-based; settings: a-375, 2 min
Outline: (§2)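 A375 cells grown in RPMI-1640 with 10% FBS and 2 mM L-glutamine; 2.5×10^5 seeded per well overnight, counts done in triplicate. After a warm PBS wash, cells got 0.37 MBq tracer in 500 μL PBS at 37 °C. Stopped with ice-cold PBS wash, lysed in 0.2 N NaOH, counted in a γ-counter. Decay-corrected % applied dose per 10^5 cells, mean ± SD, n = 3.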

Pancreas [4] = assay: Metabolic stability in pancreas of BALB/c nude mouse xenografted with human A375 cells assessed as radioactivity after 1 hrs by HPLC analysis; assay type: ADME, tissue-based, A-375; settings: in vivo
Outline: (§3)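 A375-tumored Balb/c nude mice received 18-20 MBq tracer iv. Plasma and urine were spiked with unlabeled FPHCys and KF and injected directly; tissues were sonicated in saline with carrier and centrifuged at 6000g. Radio-HPLC on C18 with methanol/phosphate buffer pH 6 gave intact fraction as authentic peak over total activity, at 0.25, 1 and 2 h.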

[5] = Metabolic stability in human A375 cells xenografted in BALB/c nude mouse assessed as radioactivity after 0.25 by HPLC analysis; assay type: ADME, cell-based, A-375; settings: in vivo; outline: as §3
Spleen [6] = assay: Biodistribution in spleen of BALB/c nude mouse xenografted with human A375 cells at 0.8 to 1 MBq, iv after 15 mins by gamma-counter; assay type: ADME, organism-based, A-375; settings: in vivo, 0.25 h
Outline: (§4)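 Female Balb/c nude mice with s.c. A375 flank tumors, studied 26 days after tumor induction. Tracer 0.8-1 MBq in 100 μL saline given i.v. Groups of n = 5 killed at 15, 30, 60 and 120 min. Organs weighed and counted in a γ-counter against dilutions of the injected dose. Values are % ID/g wet tissue, mean ± SD.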

Spleen [7] = assay: Biodistribution in spleen of BALB/c nude mouse xenografted with human A375 cells at 0.8 to 1 MBq, iv after 30 mins by gamma-counter; assay type: ADME, organism-based, A-375; settings: in vivo, 0.5 h; outline: as §4
Spleen [8] = assay: Biodistribution in spleen of BALB/c nude mouse xenografted with human A375 cells at 0.8 to 1 MBq, iv after 120 mins by gamma-counter; assay type: ADME, organism-based, A-375; settings: in vivo, 2 h; outline: as §4
Muscle tissue = assay: Biodistribution in muscle of BALB/c nude mouse xenografted with human A375 cells at 0.8 to 1 MBq, iv after 60 mins by gamma-counter; assay type: ADME, organism-based, A-375; settings: in vivo, 1 h; outline: as §4
Bone [9] = assay: Biodistribution in bone of BALB/c nude mouse xenografted with human A375 cells at 0.8 to 1 MBq, iv after 30 mins by gamma-counter; assay type: ADME, organism-based, Bone element, A-375; settings: in vivo, 0.5 h; outline: as §4
Bone [10] = assay: Biodistribution in bone of BALB/c nude mouse xenografted with human A375 cells at 0.8 to 1 MBq, iv after 120 mins by gamma-counter; assay type: ADME, organism-based, Bone element, A-375; settings: in vivo, 2 h; outline: as §4
Lung [11] = assay: Biodistribution in lungs of BALB/c nude mouse xenografted with human A375 cells at 0.8 to 1 MBq, iv after 60 mins by gamma-counter; assay type: ADME, organism-based, A-375; settings: in vivo, 1 h; outline: as §4
Lung [12] = assay: Biodistribution in lungs of BALB/c nude mouse xenografted with human A375 cells at 0.8 to 1 MBq, iv after 120 mins by gamma-counter; assay type: ADME, organism-based, A-375; settings: in vivo, 2 h; outline: as §4
Heart = assay: Biodistribution in heart of BALB/c nude mouse xenografted with human A375 cells at 0.8 to 1 MBq, iv after 120 mins by gamma-counter; assay type: ADME, organism-based, A-375; settings: in vivo, 2 h; outline: as §4
Brain [13] = assay: Biodistribution in brain of BALB/c nude mouse xenografted with human A375 cells at 0.8 to 1 MBq, iv after 15 mins by gamma-counter; assay type: ADME, organism-based, A-375; settings: in vivo, 0.25 h; outline: as §4
Brain [14] = assay: Biodistribution in brain of BALB/c nude mouse xenografted with human A375 cells at 0.8 to 1 MBq, iv after 60 mins by gamma-counter; assay type: ADME, organism-based, A-375; settings: in vivo, 1 h; outline: as §4
Pancreas [15] = assay: Biodistribution in pancreas of BALB/c nude mouse xenografted with human A375 cells at 0.8 to 1 MBq, iv after 15 mins by gamma-counter; assay type: ADME, organism-based, A-375; settings: in vivo, 0.25 h; outline: as §4
Blood = assay: Biodistribution in blood of BALB/c nude mouse xenografted with human A375 cells at 0.8 to 1 MBq, iv after 15 mins by gamma-counter; assay type: ADME, organism-based, A-375; settings: in vivo, 0.25 h; outline: as §4
[16] = Biodistribution in tumor of BALB/c nude mouse xenografted with human A375 cells at 0.8 to 1 MBq, iv after 15 mins by gamma-counter; assay type: ADME, organism-based, Neoplasm, A-375; settings: in vivo, 0.25 h; outline: as §4
[17] = Biodistribution in tumor of BALB/c nude mouse xenografted with human A375 cells at 0.8 to 1 MBq, iv after 30 mins by gamma-counter; assay type: ADME, organism-based, Neoplasm, A-375; settings: in vivo, 0.5 h; outline: as §4
[18] = Biodistribution in tumor of BALB/c nude mouse xenografted with human A375 cells at 0.8 to 1 MBq, iv after 60 mins by gamma-counter; assay type: ADME, organism-based, Neoplasm, A-375; settings: in vivo, 1 h; outline: as §4
[19] = Biodistribution in tumor of BALB/c nude mouse xenografted with human A375 cells at 0.8 to 1 MBq, iv after 120 mins by gamma-counter; assay type: ADME, organism-based, Neoplasm, A-375; settings: in vivo, 2 h; outline: as §4
Pancreas [20] = assay: Metabolic stability in pancreas of BALB/c nude mouse xenografted with human A375 cells assessed as radioactivity after 0.25 to 1 hrs by HPLC analysis; assay type: ADME, tissue-based, A-375; settings: in vivo; outline: as §3
Brain [21] = assay: Metabolic stability in brain of BALB/c nude mouse xenografted with human A375 cells assessed as radioactivity after 0.25 to 1 hrs by HPLC analysis; assay type: ADME, tissue-based, A-375; settings: in vivo; outline: as §3
[22] = Metabolic stability in urine of BALB/c nude mouse xenografted with human A375 cells assessed as radioactivity after 2 hrs by HPLC analysis; assay type: ADME, tissue-based, A-375; settings: in vivo; outline: as §3
Brain [23] = assay: Drug level in brain cortex extract of BALB/c nude mouse xenografted with human A375 cells assessed as radioactivity in protein fraction after 0.25 to 2 hrs; assay type: ADME, tissue-based, A-375; settings: in vivo
Outline: (§5)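 Female Balb/c nude mice bore subcutaneous A375 flank tumors and received 18-20 MBq tracer iv. Plasma or tissue was sonicated in 10% TCA with unlabeled FPHCys and KF, then centrifuged at 6000g; the pellet was re-extracted twice. Protein-bound fraction is pellet versus supernatant radioactivity, sampled at 0.25, 1 and 2 h.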

[24] = Drug level in tumor extract of BALB/c nude mouse xenografted with human A375 cells assessed as radioactivity in protein fraction after 0.25 to 2 hrs; assay type: ADME, Neoplasm, A-375; settings: in vivo; outline: as §5
A-375 [25] = assay: Cellular uptake in human A375 cells after 15 mins by gamma-counter; assay type: ADME, cell-based; settings: a-375, 0.25 h; outline: as §2
A-375 [26] = assay: Cellular uptake in human A375 cells after 15 to 60 mins by gamma-counter; assay type: ADME, cell-based; outline: as §2

Row | SMILES | Drug uptake (HT-29) | Drug uptake (A-375 [1]) | Drug uptake (Spleen [6]) [% ID/g] | Drug uptake (Spleen [7]) [% ID/g] | Drug uptake (Spleen [8]) [% ID/g] | Drug uptake (Muscle tissue) [% ID/g] | Drug uptake (Bone [9]) [% ID/g] | Drug uptake (Bone [10]) [% ID/g] | Drug uptake (Lung [11]) [% ID/g] | Drug uptake (Lung [12]) [% ID/g] | Drug uptake (Heart) [% ID/g] | Drug uptake (Brain [13]) [% ID/g] | Drug uptake (Brain [14]) [% ID/g] | Drug uptake (Pancreas [15]) [% ID/g] | Drug uptake (Blood) [% ID/g] | Drug uptake [16] [% ID/g] | Drug uptake [17] [% ID/g] | Drug uptake [18] [% ID/g] | Drug uptake [19] [% ID/g] | Stability (Pancreas [20]) [%] | also measured
1 | Cl.N[C@@H](CCSCCC[18F])C(=O)O | Active | Active | 5.05 | 4.18 | 1.39 | 2.52 | 3.5 | 1.69 | 2.62 | 1.63 | 1.37 | 3.13 | 1.3 | 14.3 | 5.17 | 9.41 | 8.28 | 5.64 | 4.4 | 85 | Drug uptake (A-375 [2]): 9%; Drug uptake (A-375 [3]): > 50%; Stability (Pancreas [4]): 30%; Stability [5]: 90%; Stability (Brain [21]): 85%; Stability [22]: < 4%; Drug uptake (Brain [23]): 1%; Drug uptake [24]: 1%
2 | Cl.N[C@H](CCSCCC[18F])C(=O)O | Active | Active | 4.24 | 2.83 | 0.31 | 1.44 | 2.29 | 1.05 | 1.55 | 0.85 | 0.4 | 1.53 | 0.75 | 37.1 | 3.51 | 6.01 | 5.87 | 3.91 | 1.68 | 85 | Drug uptake (A-375 [25]): Active; Drug uptake (A-375 [26]): Active; Stability (Brain [21]): 85%; Drug uptake (Brain [23]): 1%; Drug uptake [24]: 1%
